Data taken from ChEMBL document CHEMBL3272242, “Sulfamylurea hypoglycemic agents. 6. High-potency derivatives” (J Med Chem, 1976).
Calls of active or inactive are those of the source. The calls are words filed in the database; no cut-off is given here.

Legend:
[1] = system: Rattus norvegicus; test: Hypoglycemic activity in 18 to 24 hrs-fasted rat assessed as reduction in blood glucose at 5 mg/kg, ip measured after 1 hr relative to saline-treated control; assay type: functional; set-up: scale not given: the % may be the effect or the level left; conditions: route intraperitoneal
Procedure, shortened: (§1)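 Unanesthetized male Charles River rats (200–250 g), fasted 18–24 h, in groups of five or six. Single ip dose. Tail-vein blood drawn before dosing and 1 h after. Glucose measured by ferricyanide reduction micromethod on an autoanalyzer. Value is the percent fall in blood glucose at 1 h versus a saline-treated control group. Significance levels are p < 0.05, 0.01 and 0.001.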

[2] = system: Rattus norvegicus; test: Hypoglycemic activity in 18 to 24 hrs-fasted rat assessed as reduction in blood glucose at 50 mg/kg, ip measured after 1 hr relative to saline-treated control; assay type: functional; set-up: scale not given: the % may be the effect or the level left; conditions: route intraperitoneal; procedure, shortened: as §1
[3] = system: Rattus norvegicus; test: Hypoglycemic activity in 18 to 24 hrs-fasted rat assessed as reduction in blood glucose at 15 mg/kg, ip measured after 1 hr relative to saline-treated control; assay type: functional; set-up: scale not given: the % may be the effect or the level left; conditions: route intraperitoneal; procedure, shortened: as §1
[4] = system: Rattus norvegicus; test: Hypoglycemic activity in 18 to 24 hrs-fasted rat assessed as reduction in blood glucose at 1 mg/kg, ip measured after 1 hr relative to saline-treated control; assay type: functional; set-up: scale not given: the % may be the effect or the level left; conditions: route intraperitoneal; procedure, shortened: as §1
[5] = system: Rattus norvegicus; test: Hypoglycemic activity in 18 to 24 hrs-fasted rat assessed as reduction in blood glucose at 0.5 mg/kg, ip measured after 1 hr relative to saline-treated control; assay type: functional, organism-based; set-up: dose 0.5 mg/kg; procedure, shortened: as §1
[6] = system: Rattus norvegicus; test: Hypoglycemic activity in 18 to 24 hrs-fasted rat assessed as reduction in blood glucose at 25 mg/kg, ip measured after 1 hr relative to saline-treated control; assay type: functional; set-up: scale not given: the % may be the effect or the level left; conditions: route intraperitoneal; procedure, shortened: as §1
[7] = system: Rattus norvegicus; test: Hypoglycemic activity in 18 to 24 hrs-fasted rat assessed as reduction in blood glucose at 100 mg/kg, ip measured after 1 hr relative to saline-treated control; assay type: functional; set-up: scale not given: the % may be the effect or the level left; conditions: route intraperitoneal; procedure, shortened: as §1
[8] = species: Homo sapiens; test: Toxicity in maturity-onset diabetic patient; assay type: organism-based; conditions: in vivo

Structure (SMILES) | Activity [1] | Activity [3] | Activity [4] | other results
CCCNC(=O)NS(=O)(=O)c1ccc(Cl)cc1 [CHLORPROPAMIDE] | 10% | 18% | – | Activity [2]: 46%
Cn1cccc(C(=O)NCCC2CCN(S(=O)(=O)NC(=O)NC[C@@H]3C[C@@H]4C=C[C@@H]3C4)CC2)c1=O (relative stereo) | – | 40% | 19% | –
O.O=C(NC[C@@H]1C[C@@H]2C=C[C@@H]1C2)NS(=O)(=O)N1CCC(CCNC(=O)c2cccc3cccnc23)CC1 (relative stereo) | 34% | – | 32% | –
O.O=C(NC[C@@H]1C[C@@H]2C=C[C@@H]1C2)NS(=O)(=O)N1CCC(CCNC(=O)c2cc(Cl)cc3cccnc23)CC1 (relative stereo) | 35% | – | 16% | Activity [5]: inactive
COc1ncccc1C(=O)NCCC1CCN(S(=O)(=O)NC(=O)NC2CCCCC2)CC1 | 33% | 35% | 22% | –
COc1ncc(Cl)cc1C(=O)NCCC1CCN(S(=O)(=O)NC(=O)NC[C@@H]2C[C@@H]3C=C[C@@H]2C3)CC1.O (relative stereo) | – | – | 20% | Activity [5]: inactive
O=C(NC[C@@H]1C[C@@H]2C=C[C@@H]1C2)NS(=O)(=O)N1CCC(CCNC(=O)c2cc(Cl)ccn2)CC1 (relative stereo) | 32% | 46% | 16% | –
Cn1cc(C(=O)NCCC2CCN(S(=O)(=O)NC(=O)NC[C@@H]3C[C@@H]4C=C[C@@H]3C4)CC2)c(=O)n(C)c1=O (relative stereo) | 23% | 32% | 12% | –
O.O=C(NC1CCCCC1)NS(=O)(=O)N1CCC(CCNC(=O)c2cc(Cl)cc3cccnc23)CC1 | 52% | – | 17% | Activity [5]: inactive
COc1ccc(Cl)cc1C(=O)NCCC1CCN(S(=O)(=O)NC(=O)NC[C@@H]2C[C@@H]3C=C[C@@H]2C3)CC1 (relative stereo) | 37% | – | 27% | –
COc1ncccc1C(=O)NCCC1CCN(S(=O)(=O)NC(=O)NC23CC4CC(CC(C4)C2)C3)CC1 | 25% | – | 12% | –
CCCNC(=O)NS(=O)(=O)N1CCC(CCNC(=O)c2cc(Cl)ccc2OC)CC1 | 11% | – | 24% | Activity [6]: 41%
O=C(NC1CCCCC1)NS(=O)(=O)N1CCCCC1 | – | 19% | – | Activity [7]: 34%
COc1ccc(Cl)cc1C(=O)NCCC1CCN(S(=O)(=O)NC(=O)NC2CCCCC2)CC1 | 25% | – | 39% | –
COc1ncccc1C(=O)NCCC1CCN(S(=O)(=O)NC(=O)NC[C@@H]2C[C@@H]3C=C[C@@H]2C3)CC1 (relative stereo) | 32% | – | 25% | Activity [8]: Non-toxic
O=C(NC[C@@H]1C[C@@H]2C=C[C@@H]1C2)NS(=O)(=O)N1CCC(CCNC(=O)c2cccc3c2OCCO3)CC1 | 11% | 40% | – | –
O=C(NC1CCCCC1)NS(=O)(=O)N1CCC(CCNC(=O)c2cccc3cccnc23)CC1 | 37% | – | 29% | –
O.O=C(NC[C@@H]1C[C@@H]2C=C[C@@H]1C2)NS(=O)(=O)N1CCC(CCNC(=O)c2nc3ccccc3s2)CC1 (relative stereo) | 24% | 34% | 14% | –
